Publication PMC8649514 (Journal of the American Heart Association: Cardiovascular …, 2021)
Bridges are numbered along the chain shown (N, C = ends). Where no end group is shown, it is not given here.

What was measured:
[1] = test system: ventricular lysates of β2‐AR transgenic mouse hearts; test: Quantification of peptide accumulation in mouse heart lysates; assay type: in vivo; details: sulfo‐Cy5.5 cyclic peptide iv 0.5 mg/kg, 4 h, β2‐AR Tg mice; n=4 per group
[2] = test system: heart and organs of β2‐AR transgenic mice; test: Cardiac tracer uptake in whole organs by ex vivo NIR fluorescence imaging; design: species or system mouse; details: iv 0.5 mg/kg, 4 h, whole-organ Odyssey scan; P=0.057–0.1; n=4 per group
[3] = test system: collagen IV; test: Coimmunostaining of collagen IV and T peptide in human cardiac tissue; details: ex vivo costaining, IHD patient heart section, confocal microscopy
Summary of the method: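 Fresh-frozen IHD and nonfibrotic donor human heart cryosections (10 or 5 µm) were PBS-washed, blocked in 10% normal goat serum for 2 h at room temperature, and incubated 72 h at 4 °C with sulfo-Cy5.5 T peptide (0.0375 µg/mL in PBS). Collagen IV was stained with primary antibody (10 µg/mL, overnight, 4 °C) and Alexa Fluor 488 anti-rabbit secondary (2 µg/mL). Nuclei were stained with Hoechst (5 µg/mL), and images were taken by confocal microscopy at ×20.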

Substance | amount of peptide per gram tissue, left vs right transgenic ventricle [1] | peptide accumulation in kidneys and lungs, fibrotic vs nontransgenic mice [2] | overlap with collagen IV in human cardiac tissue [3]
GKWHCTTKFPHHYCLYG (disulfide 5-14 (inferred)) [cyclic peptide] | twice | near‐significant enhancement | 
TLTYTWS [T peptide] |  |  | high degree of overlap
